Results: the EternaBench riboswitch data

System: MS2 coat protein
Test: apparent Kd, MS2 coat protein; higher = weaker binding; RNA-MaP array; FMN 200 µM where present
In short: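 Green signal from SNAP-549-labelled MS2 coat protein was normalised to red-channel RNA signal and to the median Fmax of control clusters. The protein was titrated from 0.7 or 1.5 nM, doubling to 3 µM, without and then with constant ligand, over designs transcribed by stalled E. coli RNA polymerase on Illumina sequencing-chip clusters, in 100 mM Tris-HCl pH 7.5, 80 mM KCl, 4 mM MgCl2, BSA, DTT, yeast tRNA and Tween-20. The apparent Kd is the median of filtered per-cluster binding-curve fits.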

[1] = designed as: OFF switch for flavin mononucleotide, no ligand
[2] = ligand present: flavin mononucleotide, designed as: OFF switch for flavin mononucleotide
[3] = designed as: ON switch for flavin mononucleotide, no ligand
[4] = ligand present: flavin mononucleotide, designed as: ON switch for flavin mononucleotide

| Sequence | apparent Kd [1] | apparent Kd [2] | apparent Kd [3] | apparent Kd [4] |
| --- | --- | --- | --- | --- |
| AACAGCUCGUCAGGAUAUACAACACUGCUUCGGCAGAAUGAUAAGAUAACAUGAGGAUCACCCAUGUAGAAGGGACGAGCUGAA | 6.01 nM | 8.32 nM |  |  |
| GUACAUGAGCAGAAGGGCAAUUAAUUAAAUUUUUAUGUUUAUCAGAUAUGCAGGAUAUGUUAAACAUGAGGAUCACCCAUGUAC |  |  | 129 nM | 65.8 nM |
| UCCGAGUGAGGAUAUUGGAGUUGGUGCACUGCACAUAGGGUUAAGAAGGCACAUGAGGAUCACCCAUGUUACGU | 41.3 nM | 40.9 nM |  |  |
| AAUUGGAUGCAGAAGGCAUGGACGACUCGUCACAUUAACAUGAGGAUCACCCAUGUAAAAUAACAUGAGGAUAUGCAUCCUAAA |  |  | 9.81 nM | 6.15 nM |
| UUCCUCGUUGUGAGGAUAUCGUCCUCUUUUUGUUACGAGAAGGCACAUGAGGAUCACCCAUGUUUCUUGAUGUU | 16.7 nM | 42.3 nM |  |  |
| AUGAGGUCAGGAUAUGCAUGGCGGGACUUGCGUCGUGGCGUGGAGAAGGGACAUGAGGAUCACCCAUGUGGAGC | 56.6 nM | 64.7 nM |  |  |
| CGAUAACAUAGUUAUCCGUAACGGACAUGAGGAUCACCCAUGUAGGAUAUGUUACUCCACGAGUAACAGAAGGACAUGAGUCUU | 19.3 nM | 95.7 nM |  |  |
| GGGAGACAUGAGGAUCACCCAUGUGAAAACGUGCGAGGAUAUCUAUGGAAACCAUACUGUAGAGAAGGCGUUUGUC |  |  | 88.4 nM | 46.6 nM |
| GUGUACAUAUCAGGAUAUCUAUUUCCUACAUGAGGAUCACCCAUGUAGAUGAUCACCCAUGUAAAGGAGAAGGGAUAUGUAUAC |  |  | 384 nM | 222 nM |
| UACAAUCUAUCUGAGGAUAUCAUGAAAAAAACAUGAGGAUCACCCAUGUGCAGGAAAACUGCAUAUGAGAAGGCAGAUAGAUUGU |  |  | 770 nM | 25.7 nM |
| UUCAUGUGAGGAUAUAAAAGGAAGGUGGUAUCUAUCAACAAUUAGAAGGCACAUGAGGAUCACCCAUGUCUGAA | 67 nM | 60.9 nM |  |  |
| AGCUAGGUAGGAUAUGCGUAAAUGUCGAAAGACGUAUUGGGACAUGAGGAUCACCCAUGUAGAAGGAUCUAGCA | 39.3 nM | 55.7 nM |  |  |
| CACAAAUGGCAGAAGGGACGGACGAUAGUGUAGUCAGGAUAUGCAAAUAGGUAUGGACAUGAGGAUCACCCAUGUCCGUCCUUU |  |  |  | 5.27 nM |
| AAGGAUAGAGGAUAUGCAUAGAUACAGAUUCAUGUAGAACUACAUGAGGAUCACCCAUGUAGAAGGCUAUCCUA | 18.6 nM | 50.8 nM |  |  |
| CCGGAAAUAGAGGAUAUCGUAUCGGAUACGAUACGAGAAGGCUAUACAUGAGGAUCACCCAUGUGUCCUACCGG | 16.4 nM | 40.5 nM |  |  |
| UUUACAUGAGGAUCACCCAUGUAUAGAACGGUUCAUUAAAGUGAGGAUAUACAUAAUUUUAAAUUGUAGAAGGCACUGGGUACA |  |  | 17.7 nM | 19.1 nM |
| AUUAUAUAGAUAGGAUAUUGAUUAUUAUUUUAACAUGAGGAUCACCCAUGUAGCCUUAUGUAUAACAAGAAGGAUCAUUUAUUA | 161 nM | 181 nM |  |  |
| CUACGAACGAUAGGAUAUACUGAGGUUGAGUGGGUAGAAGGAUCGAUAGUGGAGAAGACAUGAGGAUCACCCAUGUUGUGGAUU |  |  | 176 nM | 45.5 nM |
| GGGCUCGGAGGAUAUACAAUGGGCCCGGGAAACCGGGCCCUACAUGAGGAUCACCCAUGUAGAAGGUCGGGCUC | 16.4 nM | 24.8 nM |  |  |
| CGUGUUUCGUUGUAACCCAUUUACAUGAGGAUCACCCAUGUAGAGGAUAUAGGUCACCACGGUACCUAGAAGGCUGCAGGUGUG | 30.3 nM | 41 nM |  |  |
| AUGCUUCACACAGGAUAUACAUGAGGAUCACCCAUGUGUCCACCGUAGCUGACACGAGCUACGCGGUAGAAGGGUGUGAAGCAU | 18 nM | 33.3 nM |  |  |
| UUUUAACAUGAGGAUCACCCAUGUGAGGAUAUCGAAAUUUAUAUUUAUAUUAAUUUUACGAGAAGGCACAUUUU | 112 nM | 125 nM |  |  |
| AUUUUGUCAGGAUAUGAGUAGUAGGAUGAGAGUGCUACUACUUAGAAGGGACAUGAGGAUCACCCAUGUCUUCC | 14.2 nM | 16.7 nM |  |  |
| GGUGGGAGGUAGACUGGACGGGCAACAUGAGGAUCACCCAUGUAGGAUAUCGUGUGUGUCAACGACGAGAAGGGCGUAGGCGGA | 20.3 nM | 17.1 nM |  |  |

| Sequence | apparent Kd [1] | apparent Kd [2] | apparent Kd [3] | apparent Kd [4] |
| --- | --- | --- | --- | --- |
| ACAAGGCAUGUAGGAUAUCCAUUGCGUCGCGAUGGAGAAGGACAACACACAUGAGGAUCACCCAUGUGGUCACCCAUGUCGUGU | 51.3 nM | 169 nM |  |  |
| AGGUGUAGAGGAUAUCGAGUUCUUUACAUGAGGAUCACCCAUGUCCUGGGCACCCAGGACUGAGAAGGCUACACCA | 478 nM | 180 nM |  |  |
| AGAAAGUGAGGAUAUACGAAACCAGCCUAAAUGGCUGGAAAGUAGAAGGCACAUGAGGAUCACCCAUGUAAAGA | 24.4 nM | 31.6 nM |  |  |
| ACAAGAUCAGGAUAUACAUGAGGAUCACCCAUGUUUAUCCAAAAGGGACUUUCUUUAUGUAGAAGGGAUCUUGU | 16.8 nM | 32.3 nM |  |  |
| AAAAAAAAAAGACAGGAUAUCCAAAAAAAAACAUGAGGAUCACCCAUGUAAAAAAAAAAAAAAUGGGAGAAGGGUCAAAAAAAAAA |  |  | 63.2 nM | 32.1 nM |
| UUAAUUAAUUAAUUAUACAUGAGGAUCACCCAUGUAAGUGAUCAGGAUAUCAGCUCGUGUAGAGCUGAGAAGGGAUACAUGUAA |  |  | 194 nM | 102 nM |
| GAUGGACAUGAGGAUCACCCAUGUAAGGAUAUUGAUUGUGGCUAUAAAUGGUUACGGUCGAGAAGGUACUCGUC | 82.2 nM | 78.8 nM |  |  |
| CGAGACCUCACAGGAUAUGCUGGACUUUGUCCAGCAGAAGGGUGAAAACAUGAGGAUCACCCAUGUAUGGUCUCCAAAUUUAAG |  |  | 195 nM | 13.2 nM |
| GGAUAGGACAGAGGAUAUACGUGCUAGAGAUACUAGCAAAAUUUCCUCACAUGAGGAUCACCCAUGUAGAAGGUUGUCCUAUCG | 5.14 nM | 11.8 nM |  |  |
| AGCAUGUAAGGAUAUGCAAGUGGUACGGAUAGUACCAUAAAGCAGAAGGUACAUGAGGAUCACCCAUGUGCUCC | 36.3 nM | 66.7 nM |  |  |
| GGGCUCGUCGUAAACGACAUGAGGAUCACCCAUGUUGGGCACAGAAGGGCCUUCAUUCGGAUCAGGCAGGAUAUGUAUCUAACA | 5.09 nM | 5.32 nM |  |  |
| UUAAAUCAUGUAGGAUAUGCAUGGCGAAGCUACGCAGAAGGACAUGAGGAUCACCCAUGUGCUAGCGUCUGAGUACAGAUGCAA | 39.3 nM | 259 nM |  |  |
| UAUAUGUCAGGAUAUUAGUUGUGGACGAAUUUCACUUCUGCUGAGAAGGGACAUGAGGAUCACCCAUGUUCCUC | 15.4 nM | 16 nM |  |  |
| GUCAGCUCAUGAGGAUAUACAACACUGCUUCGGCAGUGUAUUAAGAUCACAUGAGGAUCACCCAUGUAGAAGGCACGAGCUGAU | 12.9 nM | 258 nM |  |  |
| ACGGCAAUCAGAGGAUAUGGUUACAUGAGGAUCACCCAUGUCAAGGGUCUAAUUAGGUAUAACUACCAGAAGGCUGAAGGCCUA | 56.1 nM | 94.8 nM |  |  |
| GGAGAACAUGAGGAUCACCCAUGUGGAUGGGCGCUAGGAUAUGCGGGAGGGUGAAGAGAAGCAGAAGGAGUGGAUA |  |  | 77.6 nM | 76.1 nM |
| GGGAAACAUGAGGAUCACCCAUGUCAGGAUAUGAUACUAUGUACUUCGGUACAUAGUAUCAGAAGGGACAUCAU | 73.8 nM | 204 nM |  |  |
| GGAUUACGAGGAUAUCGAUUUUAGUACAUGAGGAUCACCCAUGUUGUCCAGGUCUCGUUUCGAGAAGGCGUGAUUC | 65.1 nM | 48.7 nM |  |  |
| CUGUACUGAGGAUAUACAUGAGGAUCACCCAUGUGUUCGAUACUAGUGAGGUCGAUUAGUAGAAGGCAGUACAG | 23 nM | 242 nM |  |  |
| GAUUAUAAGUAAGGAUAUGUAUAUGAAACAUCUACAGAAGGUACAUGAGGAUCACCCAUGUUCUUGCAGCGUGACUAUGUAAUC | 24 nM | 27.9 nM |  |  |
| GUUGGUUAUGUAGGAUAUGCGAGGCGAGCCUAAGCAGAAGGACAUGAGGAUCACCCAUGUAUUGCGGUCUGCGUUCAGAUCGCU | 36.2 nM | 156 nM |  |  |
| CCCGACUAGAAGUCGAUACGGAGGAGAAGGCGCCUCCUGGGUCCACAUGAGGAUCACCCAUGUGGCGAGGAUAUCCUCAGUUUU | 10.9 nM | 96.6 nM |  |  |
| AACAGUACAGGAUAUACAUGAGGAUCACCCAUGUGAGCGUUAAGUGCCGUAGCACAAAGUAGAAGGGUACUGGA | 29.9 nM | 92.5 nM |  |  |
| AUUAUACAUGAGGAUCACCCAUGUAAUUAAUUAAUUAAGAUCUAGGAUAUCAGCUCGAUUAGAGCUGAGAAGGAGAUCACAUGU |  |  | 29.9 nM | 18.7 nM |
